Experimental data as given in ChEMBL document CHEMBL2176919, “Design, synthesis, and biological evaluation of 17-cyclopropylmethyl-3,14β-dihydroxy-4,5α-epoxy-6β-[(4'-pyridyl)carboxamido]morphinan derivatives as peripheral selective μ opioid receptor Agents” (J Med Chem, 2012).
Activity calls are given as the source filed them.

Legend:
[1] = Selectivity ratio of Ki for kappa opioid receptor to Ki for mu opioid receptor
Mu-type opioid receptor [2] = molecular target: T1, Mu-type opioid receptor (Homo sapiens, UniProt P35372); experiment: Agonist activity at mu opioid receptor expressed in CHO cells assessed as stimulation of [35S]-GTP-gammaS binding relative to DAMGO; assay type: cell-based
T1 sequence (P35372 whole entry): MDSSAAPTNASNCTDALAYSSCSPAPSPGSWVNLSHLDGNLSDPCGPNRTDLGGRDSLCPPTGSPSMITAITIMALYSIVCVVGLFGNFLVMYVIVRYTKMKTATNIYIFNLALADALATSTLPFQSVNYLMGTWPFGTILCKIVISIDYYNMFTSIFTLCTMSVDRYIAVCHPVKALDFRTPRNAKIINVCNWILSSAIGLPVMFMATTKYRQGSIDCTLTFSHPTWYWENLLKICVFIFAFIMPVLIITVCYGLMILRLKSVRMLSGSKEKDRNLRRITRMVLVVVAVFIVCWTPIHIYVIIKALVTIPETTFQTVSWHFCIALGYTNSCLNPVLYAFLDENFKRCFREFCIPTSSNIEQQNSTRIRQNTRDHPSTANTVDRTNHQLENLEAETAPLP

[3] = Selectivity ratio of Ki for delta opioid receptor to Ki for mu opioid receptor
[4] = molecular target: T2, Kappa-type opioid receptor (Homo sapiens, UniProt P41145); experiment: Displacement of [3H]DPN from kappa opioid receptor expressed in CHO cells after 1 hr; assay type: cell-based
T2 sequence (P41145 whole entry): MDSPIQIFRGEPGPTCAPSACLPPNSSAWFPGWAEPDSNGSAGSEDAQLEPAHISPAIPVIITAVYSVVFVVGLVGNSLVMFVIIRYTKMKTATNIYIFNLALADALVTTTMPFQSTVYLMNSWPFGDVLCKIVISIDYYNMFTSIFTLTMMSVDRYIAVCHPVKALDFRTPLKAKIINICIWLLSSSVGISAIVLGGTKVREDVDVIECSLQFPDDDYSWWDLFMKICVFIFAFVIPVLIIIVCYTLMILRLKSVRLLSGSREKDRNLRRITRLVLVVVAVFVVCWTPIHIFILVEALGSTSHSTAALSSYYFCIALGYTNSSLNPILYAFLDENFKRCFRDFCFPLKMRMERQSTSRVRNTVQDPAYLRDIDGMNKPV

[5] = molecular target: T3, Delta-type opioid receptor (Homo sapiens, UniProt P41143); experiment: Displacement of [3H]NTI from delta opioid receptor expressed in CHO cells after 1 hr; assay type: cell-based
T3 sequence (P41143 whole entry): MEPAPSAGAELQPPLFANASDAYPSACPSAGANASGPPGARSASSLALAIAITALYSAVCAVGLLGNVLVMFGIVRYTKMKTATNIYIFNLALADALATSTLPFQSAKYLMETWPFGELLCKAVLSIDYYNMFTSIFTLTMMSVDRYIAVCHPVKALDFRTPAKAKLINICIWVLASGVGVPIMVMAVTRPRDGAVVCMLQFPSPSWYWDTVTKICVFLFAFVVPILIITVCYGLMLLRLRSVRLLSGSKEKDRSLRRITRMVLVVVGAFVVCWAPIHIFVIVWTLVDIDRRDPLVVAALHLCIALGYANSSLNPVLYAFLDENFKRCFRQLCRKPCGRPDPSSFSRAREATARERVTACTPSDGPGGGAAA

Mu-type opioid receptor [6] = molecular target: T1, Mu-type opioid receptor; experiment: Displacement of [3H]Naloxone from mu opioid receptor expressed in CHO cells after 1 hr; assay type: cell-based
Mus musculus [7] = experiment: Effect on gastrointestinal motility in Swiss-Webster mouse at 10 mg/kg, sc; assay type: functional, organism-based; parameters: dose 10 mg/kg
Mus musculus [8] = experiment: Inhibition of morphine-induced decrease in gastrointestinal motility in morphine-pelleted Swiss-Webster mouse at 0.3 to 10 mg/kg, sc; assay type: functional, organism-based
Mus musculus [9] = experiment: Antinociceptive activity in Swiss-Webster mouse assessed as thermal-stimulus induced tail flick latency at 3 mg/kg relative to morphine; assay type: functional
Procedure, shortened: (§1)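 Warm-water tail flick test in male Swiss-Webster mice (25–30 g) with a 56 ± 0.1 °C bath. Only mice with a 2–4 s baseline latency were used, and a 10 s cutoff was applied. Latency was read after drug treatment. %MPE = [(test − control latency)/(10 − control latency)] × 100, computed per mouse with at least six mice per drug.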

Mus musculus [10] = experiment: Inhibition of morphine-induced decrease in gastrointestinal motility in Swiss-Webster mouse at 10 mg/kg, sc; assay type: functional, organism-based; parameters: dose 10 mg/kg
Procedure, shortened: (§2)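 GI transit assay in male Swiss-Webster mice, groups of four or six. Compound or saline was given sc at time zero, then morphine (2 or 10 mg/kg) sc 5 min later. A charcoal meal was gavaged 20 min after morphine. Mice were killed 30 min after the meal, and charcoal distance was expressed as a percentage of small-intestine length from pylorus to cecum. Significance was tested by one-way ANOVA with Dunnett's test.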

Mus musculus [11] = experiment: Inhibition of morphine-induced decrease in gastrointestinal motility in sc dosed morphine-pelleted Swiss-Webster mouse; assay type: functional
Mus musculus [12] = experiment: Inhibition of morphine-induced antinociceptive activity in Swiss-Webster mouse assessed as thermal-stimulus induced tail flick latency up to 30 mg/kg; assay type: functional, organism-based; parameters: dose 30 mg/kg
[13] = molecular target: T3, Delta-type opioid receptor; experiment: Agonist activity at delta opioid receptor expressed in CHO cells assessed as stimulation of [35S]-GTP-gammaS binding; assay type: functional, cell-based
Procedure, shortened: (§3)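 GTP[γS] functional assay in membranes of CHO cells expressing the cloned opioid receptor. Membrane protein 10 μg incubated at 30 °C with varying drug concentrations and 0.1 nM 35S-GTP[γS]: μ with 10 μM GDP for 2 h; κ and δ with 20 μM GDP for 1.5 h. Nonspecific binding defined with 10 μM unlabeled GTP[γS].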

[14] = molecular target: T2, Kappa-type opioid receptor; experiment: Agonist activity at kappa opioid receptor expressed in CHO cells assessed as stimulation of [35S]-GTP-gammaS binding; assay type: functional, cell-based; procedure, shortened: as §3
[15] = molecular target: T2, Kappa-type opioid receptor; experiment: Agonist activity at kappa opioid receptor expressed in CHO cells assessed as stimulation of [35S]-GTP-gammaS binding relative to U50,488H; assay type: functional, cell-based
Caco-2 = experiment: Apparent permeability of the compound across human Caco2 cells; assay type: ADME, cell-based
Procedure, shortened: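 Caco-2 cells (passages 45–47) grown 22 days on 0.4 μm Transwell filters seeded at 80 000 cells/cm2, in DMEM with 10% FBS, antibiotics and nonessential amino acids. Drug in HEPES-buffered (10 mM) HBSS was added apically or basolaterally, and the receiver side was sampled up to 2 h. Samples were quantified by HPLC-UV. Papp = J/(A·Ci).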

Mus musculus [16] = experiment: Toxicity in morphine-pelleted Swiss-Webster mouse assessed as diarrhea up to 10 mg/kg, sc; assay type: organism-based; parameters: dose 10 mg/kg, route subcutaneous; settings: in vivo
[17] = molecular target: T3, Delta-type opioid receptor; experiment: Agonist activity at delta opioid receptor expressed in CHO cells assessed as stimulation of [35S]-GTP-gammaS binding relative to SNC80; assay type: functional, cell-based
Mus musculus [18] = experiment: Antinociceptive activity in Swiss-Webster mouse assessed as thermal-stimulus induced tail flick latency at 10 mg/kg; assay type: functional
Procedure, shortened: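 Male Swiss-Webster mice, 25–30 g, allowed 18 h to recover from transport. Warm-water tail flick, bath at 56 ± 0.1 °C; only mice with 2–4 s baseline latency used. Latency retested after drug at the appropriate time, 10 s cutoff. Expressed as %MPE = [(test − control latency)/(10 − control latency)] × 100, calculated per mouse, at least six mice per drug.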

Mu-type opioid receptor [19] = molecular target: T1, Mu-type opioid receptor; settings: CHO; 100 nM
Mu-type opioid receptor [20] = molecular target: T1, Mu-type opioid receptor; experiment: Agonist activity at mu opioid receptor expressed in CHO cells assessed as stimulation of [35S]-GTP-gammaS binding; assay type: cell-based; procedure, shortened: as §3
Mus musculus [21] = experiment: Antinociceptive activity in Swiss-Webster mouse assessed as thermal-stimulus induced tail flick latency at 10 mg/kg relative to morphine; assay type: functional; procedure, shortened: as §1
Mus musculus [22] = experiment: Inhibition of morphine-induced antinociceptive activity in Swiss-Webster mouse assessed as thermal-stimulus induced tail flick latency at 10 mg/kg; assay type: functional, organism-based; parameters: dose 10 mg/kg
Mus musculus [23] = experiment: Inhibition of morphine-induced decrease in gastrointestinal motility in sc dosed Swiss-Webster mouse; assay type: functional; procedure, shortened: as §2

Compound: O=C(N[C@@H]1CC[C@@]2(O)[C@H]3Cc4ccc(O)c5c4[C@@]2(CCN3CC2CC2)[C@H]1O5)c1ccncc1Cl
- Ratio Ki [1]: 30
- Emax (Mu-type opioid receptor [2]): 24.9%
- Ratio Ki [3]: 746

Compound: O=C(N[C@@H]1CC[C@@]2(O)[C@H]3Cc4ccc(O)c5c4[C@@]2(CCN3CC2CC2)[C@H]1O5)c1ccnc(Cl)c1
- Ratio Ki [1]: 1.5
- Emax (Mu-type opioid receptor [2]): 58.2%
- Ratio Ki [3]: 6110

Compound: C[N@+]1(CC2CC2)CC[C@]23c4c5ccc(O)c4O[C@H]2C(=O)CC[C@@]3(O)[C@H]1C5
- Ratio Ki [1]: 10
- Ratio Ki [3]: 24

Compound: O=C(CCc1ccncc1)N[C@@H]1CC[C@@]2(O)[C@H]3Cc4ccc(O)c5c4[C@@]2(CCN3CC2CC2)[C@H]1O5
- Ratio Ki [1]: 2.9
- Emax (Mu-type opioid receptor [2]): 22.6%
- Ratio Ki [3]: 516

Compound: COc1cnccc1C(=O)N[C@@H]1CC[C@@]2(O)[C@H]3Cc4ccc(O)c5c4[C@@]2(CCN3CC2CC2)[C@H]1O5
- Ki [4]: 4.28 nM
- Ki [5]: 104 nM
- Ratio Ki [1]: 10
- Ki (Mu-type opioid receptor [6]): 0.43 nM
- Ratio Ki [3]: 242

Compound: O=C(CNC(=O)c1ccncc1)N[C@@H]1CC[C@@]2(O)[C@H]3Cc4ccc(O)c5c4[C@@]2(CCN3CC2CC2)[C@H]1O5
- Activity (Mus musculus [7]): Active
- inhibition (Mus musculus [8]): Active
- MPE (Mus musculus [9]): 11.2%
- inhibition (Mus musculus [10]): inactive
- ED50 (Mus musculus [11]): 0.08 mg/kg
- inhibition (Mus musculus [12]): inactive
- EC50 [13]: 19 nM
- EC50 [14]: 25 nM
- Emax [15]: 23.5%
- Emax (Mu-type opioid receptor [2]): 22.6%
- Papp (Caco-2): permeable
- Activity (Mus musculus [16]): Non-toxic
- Emax [17]: 84.3%

Compound: Cc1cc(C(=O)N[C@@H]2CC[C@@]3(O)[C@H]4Cc5ccc(O)c6c5[C@@]3(CCN4CC3CC3)[C@H]2O6)ccn1
- Ratio Ki [1]: 1.5
- Emax (Mu-type opioid receptor [2]): 43.3%
- Ratio Ki [3]: 232

Compound: CN1CC[C@]23c4c5ccc(O)c4O[C@H]2[C@@H](O)C=C[C@H]3[C@H]1C5 [MORPHINE]
- MPE (Mus musculus [18]): 100%

Compound: C[C@@H](O)[C@H](NC(=O)[C@H]1NC(=O)[C@H]([C@@H](C)O)NC(=O)[C@H](CCCNC(=N)N)NC(=O)[C@@H](Cc2c[nH]c3ccccc23)NC(=O)[C@H](Cc2ccc(O)cc2)NC(=O)[C@@H](NC(=O)[C@H](N)Cc2ccccc2)CSSC1(C)C)C(N)=O
- Emax (Mu-type opioid receptor [19]): 1.99%

Compound: N#Cc1cc(C(=O)N[C@@H]2CC[C@@]3(O)[C@H]4Cc5ccc(O)c6c5[C@@]3(CCN4CC3CC3)[C@H]2O6)ccn1
- Ki [4]: 0.13 nM
- Ki [5]: 75.3 nM
- Ratio Ki [1]: 0.1
- Emax (Mu-type opioid receptor [2]): 43.1%
- Ki (Mu-type opioid receptor [6]): 1.25 nM
- EC50 (Mu-type opioid receptor [20]): 10 nM
- Ratio Ki [3]: 60

Compound: O=C(Cc1ccncc1)N[C@@H]1CC[C@@]2(O)[C@H]3Cc4ccc(O)c5c4[C@@]2(CCN3CC2CC2)[C@H]1O5
- Ratio Ki [1]: 10.6
- Emax (Mu-type opioid receptor [2]): 32.8%
- Ratio Ki [3]: 1020

Compound: O=C(N[C@@H]1CC[C@@]2(O)[C@H]3Cc4ccc(O)c5c4[C@@]2(CCN3CC2CC2)[C@H]1O5)c1ccnc(Br)c1
- Ratio Ki [1]: 0.3
- Emax (Mu-type opioid receptor [2]): 50.8%
- Ratio Ki [3]: 276

Compound: O=C(N[C@@H]1CC[C@@]2(O)[C@H]3Cc4ccc(O)c5c4[C@@]2(CCN3CC2CC2)[C@H]1O5)c1ccnnc1
- Ki [4]: 1.57 nM
- Ki [5]: 420 nM
- Ratio Ki [1]: 0.7
- Emax (Mu-type opioid receptor [2]): 27.6%
- Ki (Mu-type opioid receptor [6]): 2.07 nM
- EC50 (Mu-type opioid receptor [20]): 28.3 nM
- Ratio Ki [3]: 203

Compound: O=C(N[C@@H]1CC[C@@]2(O)[C@H]3Cc4ccc(O)c5c4[C@@]2(CCN3CC2CC2)[C@H]1O5)c1ccncc1Br
- Ratio Ki [1]: 6
- Emax (Mu-type opioid receptor [2]): 23.2%
- Ratio Ki [3]: 285

Compound: COc1cc(C(=O)N[C@@H]2CC[C@@]3(O)[C@H]4Cc5ccc(O)c6c5[C@@]3(CCN4CC3CC3)[C@H]2O6)ccn1
- Ki [4]: 0.46 nM
- Ki [5]: 160 nM
- Ratio Ki [1]: 0.8
- Emax (Mu-type opioid receptor [2]): 25.3%
- Ki (Mu-type opioid receptor [6]): 0.6 nM
- EC50 (Mu-type opioid receptor [20]): 7.89 nM
- Ratio Ki [3]: 267

Compound: Cc1cnccc1C(=O)N[C@@H]1CC[C@@]2(O)[C@H]3Cc4ccc(O)c5c4[C@@]2(CCN3CC2CC2)[C@H]1O5
- Activity (Mus musculus [7]): Active
- inhibition (Mus musculus [10]): Active
- MPE (Mus musculus [21]): 4.4%
- ED50 (Mus musculus [11]): 0.03 mg/kg
- inhibition (Mus musculus [11]): Dose-dependent effect
- EC50 [13]: 38.6 nM
- Ratio Ki [1]: 166
- EC50 [14]: 26.4 nM
- Emax [15]: 31.4%
- Emax (Mu-type opioid receptor [2]): 30.6%
- Papp (Caco-2): permeable
- Activity (Mus musculus [16]): Non-toxic
- Emax [17]: 90.2%
- Ratio Ki [3]: 470
- inhibition (Mus musculus [22]): inactive
- ED50 (Mus musculus [23]): 7.85 mg/kg

Compound: CN1CCC(C(=O)N[C@@H]2CC[C@@]3(O)[C@H]4Cc5ccc(O)c6c5[C@@]3(CCN4CC3CC3)[C@H]2O6)CC1
- Ratio Ki [1]: 7.5
- Emax (Mu-type opioid receptor [2]): 37.2%
- Ratio Ki [3]: 2970

Compound: O=C(N[C@@H]1CC[C@@]2(O)[C@H]3Cc4ccc(O)c5c4[C@@]2(CCN3CC2CC2)[C@H]1O5)c1ccncc1
- EC50 [14]: 28.8 nM
- Emax [15]: 45.5%
